Consider 18 compounds from ChEMBL document CHEMBL3259769, “Symmetric adamantyl-diureas as soluble epoxide hydrolase inhibitors” (Bioorg Med Chem Lett, 2014).

Values after ≈ are worked out from the molar mass of the structure shown.

The target of data set [1] is T1, Bifunctional epoxide hydrolase 2 (Homo sapiens, UniProt P34913).
T1 sequence (P34913 whole entry): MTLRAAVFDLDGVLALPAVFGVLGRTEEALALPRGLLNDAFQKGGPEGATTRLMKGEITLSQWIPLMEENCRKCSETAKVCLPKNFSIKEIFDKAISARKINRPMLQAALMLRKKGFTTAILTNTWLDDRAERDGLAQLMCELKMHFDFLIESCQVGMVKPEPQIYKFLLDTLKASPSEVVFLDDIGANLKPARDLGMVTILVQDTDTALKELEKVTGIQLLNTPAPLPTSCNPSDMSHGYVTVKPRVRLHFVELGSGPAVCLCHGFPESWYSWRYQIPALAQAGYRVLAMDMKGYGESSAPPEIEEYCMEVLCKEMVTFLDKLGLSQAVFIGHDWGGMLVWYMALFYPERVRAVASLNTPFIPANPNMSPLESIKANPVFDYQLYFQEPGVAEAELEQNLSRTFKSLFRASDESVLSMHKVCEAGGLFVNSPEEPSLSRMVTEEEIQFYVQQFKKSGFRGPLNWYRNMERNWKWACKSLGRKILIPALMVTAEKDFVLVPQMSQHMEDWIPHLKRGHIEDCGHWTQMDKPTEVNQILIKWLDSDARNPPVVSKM
Kind of data set: Inhibition of recombinant human soluble epoxide hydrolase using CMNPC as substrate preincubated for 5 mins followed by substrate addition measured at 5 mins post substrate addition by fluorescence assay in presence of 0.1 mg/mL BSA.

Data set [2] concerns the target T1, Bifunctional epoxide hydrolase 2. The experiment in a line: Inhibition of recombinant human soluble epoxide hydrolase using CMNPC as substrate preincubated for 5 mins followed by substrate addition measured at 5 mins post substrate addition by fluorescence assay in presence of 1 mg/mL BSA.
Data set [3] in a line: Metabolic stability in human liver microsomes assessed as compound remaining at 1 uM after 30 mins by LC/MS/MS analysis in absence of NADPH. The conditions noted are these: read-out: Stability. The class given is ADME. The method in brief: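 Inhibitor added to human liver microsomes (1 mg/mL final) in 0.1 M potassium phosphate, pH 7.4, with 3 mM MgCl2 and 1 mM EDTA. After 5 min at 37 °C, buffer was added in place of NADPH generating system, then 30 min at 37 °C. Stopped with one volume methanol containing 200 nM CUDA surrogate. LC/MS/MS; % remaining; triplicate average.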

Data set [4] is described as follows: Solubility of the compound in sodium phosphate buffer at pH 7.4 after 24 hrs by LC/MS/MS analysis. The format is physicochemical. The method in brief: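 Compound suspended in 0.1 M sodium phosphate buffer, pH 7.4, containing 1% DMSO, held 24 h at 30 °C, then 1 h at rt. Centrifuged 10,000 rpm for 10 min; supernatant diluted 5-fold in methanol, 15 min at rt to precipitate salt, then re-centrifuged. Supernatant stored at -20 °C until LC/MS-MS quantitation.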

A short description of data set [5]: Metabolic stability in human liver microsomes assessed as compound remaining at 1 uM preincubated for 5 mins followed by NADPH addition measured after 30 mins by LC/MS/MS analysis. Conditions: read-out: Stability. The class given is ADME. The method in brief: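 Human liver microsomes (1 mg/mL final) in 0.1 M potassium phosphate, pH 7.4, 3 mM MgCl2, 1 mM EDTA, were preincubated with inhibitor 5 min at 37 °C. Reaction was started with NADPH generating system and run 30 min at 37 °C. Quenched with one volume methanol containing 200 nM CUDA surrogate. LC/MS/MS; % remaining; triplicate average.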
A general note: Liver microsomes are vesicles of endoplasmic reticulum, rich in cytochrome P450 enzymes.

Data set [6] deals with T1, Bifunctional epoxide hydrolase 2. Kind of data set: Displacement of ACPU from recombinant human soluble epoxide hydrolase after 1.5 hrs by FRET assay. The method in brief: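 Human sEH was preincubated with an equimolar amount of the fluorescent reporter ACPU for 2 h at rt. The complex (20 nM) was used in 100 mM sodium phosphate with 0.1% gelatin, pH 7.4, on gelatin-precoated plates. Inhibitor was added as 12 two-fold dilutions, with DMSO as control, and incubated 1.5 h. Fluorescence (ex 280/em 450 nm) was normalised to baseline and fitted to a three-state equilibrium model to give Ki.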

Data set [7] concerns the target T2, Bifunctional epoxide hydrolase 2 (Homo sapiens) (UniProt P34913).
T2 sequence (whole entry): T1 sequence (P34913 whole entry)

In the case of `O=C(NCCCCCCCCNC(=O)NC12CC3CC(CC(C3)C1)C2)NC12CC3CC(CC(C3)C1)C2`, in data set [1], the IC50 was found to be 997 nM.
For the compound `O=C(Nc1ccc(NC(=O)NC23CC4CC(CC(C4)C2)C3)cc1)NC12CC3CC(CC(C3)C1)C2`, the IC50 in data set [1] worked out at 19.5 nM.
For `CC(NC(=O)Nc1ccc(NC(=O)NC(C)C23CC4CC(CC(C4)C2)C3)cc1)C12CC3CC(CC(C3)C1)C2` (configuration not stated), the half-inhibitory concentration (IC50) in data set [1] was 161 nM.
In the case of `O=C(NC12CC3CC(CC(C3)C1)C2)NC12CC3CC(CC(C3)C1)C2`, the figures for the IC50 in data set [2] and in data set [1] were 1.3 nM and 1.2 nM, respectively. In addition, the remaining at 0.5 h, 1 µM in data set [3] was found to be 93%; in data set [5] it was 19%. Further, the solubility at 24 h in data set [4] turned out to be 5 µM (≈ 1.64 µg/mL).
For the compound `CC(NC(=O)NCCCCNC(=O)NC(C)C12CC3CC(CC(C3)C1)C2)C12CC3CC(CC(C3)C1)C2` (configuration not stated), the 50% inhibitory concentration (IC50) in data set [2] is 2.5 nM; in data set [1], 1.2 nM. The remaining at 0.5 h, 1 µM in data set [3] came out at 92%; in data set [5], 24%. Also, the concentration in solution in data set [4] (solubility at 24 h) was 10 µM (≈ 4.99 µg/mL). Besides, in data set [6], the Ki was found to be 2.7 nM. In data set [7], this compound displayed a T1/2 of 8 min.
Consider `O=C(NCCCCNC(=O)NCC12CC3CC(CC(C3)C1)C2)NCC12CC3CC(CC(C3)C1)C2`, for which, in data set [1], the IC50 amounted to 26.3 nM.
Same read-out and setting: the result for `O=C(NCC12CC3CC(CC(C3)C1)C2)Nc1ccc(NC(=O)NCC23CC4CC(CC(C4)C2)C3)cc1` reads 780 nM; that for `CCC(CNC(=O)NCCCCNC(=O)NCC(CC)C12CC3CC(CC(C3)C1)C2)C12CC3CC(CC(C3)C1)C2` (configuration not stated), 2.3 nM.
Regarding `CC(NC(=O)NCCCCCCCCNC(=O)NC(C)C12CC3CC(CC(C3)C1)C2)C12CC3CC(CC(C3)C1)C2` (configuration not stated), the figures for the IC50 in data set [2] and in data set [1] were 0.8 nM and 0.5 nM, respectively. In addition, the remaining at 0.5 h, 1 µM was determined as 100% in data set [3] and 11% in data set [5]. In data set [4], this compound came in with a solubility at 24 h of 10 µM (≈ 5.55 µg/mL). Also, in data set [6], the Ki was determined as 3.1 nM. In data set [7], this compound gave a T1/2 of 11 min.
Take `O=C(NC1CCCCC1)NC1CCCCC1` [1,3-DICYCLOHEXYLUREA]: the remaining at 0.5 h, 1 µM in data set [3] is 100%; in data set [5], 22%. Besides, the concentration in solution in data set [4] (solubility at 24 h) came to 5 µM (≈ 1.12 µg/mL).
As to `O=C(NCC1CCN(C(=O)NCC23CC4CC(CC(C4)C2)C3)CC1)NCC12CC3CC(CC(C3)C1)C2`, in data set [1], the IC50 amounted to 39.7 nM.
On the same count and under the same terms, under `O=C(NCCCCNC(=O)NC12CC3CC(CC(C3)C1)C2)NC12CC3CC(CC(C3)C1)C2` stands 7.2 nM.
With `CCC(CNC(=O)NCCCCCCCCNC(=O)NCC(CC)C12CC3CC(CC(C3)C1)C2)C12CC3CC(CC(C3)C1)C2` (configuration not stated), the IC50 in data set [1] was determined as 1440 nM.
With `O=C(NCCCCCCCCNC(=O)NCC12CC3CC(CC(C3)C1)C2)NCC12CC3CC(CC(C3)C1)C2`, the IC50 in data set [1] stood at 7.3 nM.
In the case of `O=C(NCCCCCCNC(=O)NCC12CC3CC(CC(C3)C1)C2)NCC12CC3CC(CC(C3)C1)C2`, the concentration for half-maximal inhibition (IC50) in data set [2] came out at 0.7 nM. The remaining at 0.5 h, 1 µM in data set [3] worked out at 102%; in data set [5], 3%. The compound further gave a solubility at 24 h in data set [4] of 50 µM (≈ 24.9 µg/mL). The inhibition constant Ki in data set [6] worked out at 3.4 nM. Moreover, in data set [7], the T1/2 turned out to be 10 min.
On to `O=C(NCCNC(=O)NCC12CC3CC(CC(C3)C1)C2)NCC12CC3CC(CC(C3)C1)C2`, for which, in data set [1], the concentration for half-maximal inhibition (IC50) was 179 nM.
Turning to `O=C(NCCCCNC(=O)NC1C2CC3CC(C2)CC1C3)NC1C2CC3CC(C2)CC1C3` (configuration not stated), in data set [1], the IC50 turned out to be 10.4 nM.
As for `O=C(NCCCCCCCCNC(=O)NC1C2CC3CC(C2)CC1C3)NC1C2CC3CC(C2)CC1C3` (configuration not stated), the IC50 in data set [2] came out at 4.1 nM; in data set [1], 2.6 nM. For the same compound, the remaining at 0.5 h, 1 µM was determined as 100% in data set [3] and 36% in data set [5]. For the same compound, the concentration in solution in data set [4] (solubility at 24 h) was 5 µM (≈ 2.49 µg/mL). Besides, the Ki in data set [6] worked out at 2.4 nM. Besides, in data set [7], the T1/2 was determined as 2.5 min.

As usually defined, the IC50 is the concentration that inhibits the measured activity by half. Usually solubility stands for the concentration that dissolves in the medium under given conditions. A word on the Ki: it is the equilibrium dissociation constant of an inhibitor or competing ligand from its target.
